Results: ChEMBL document CHEMBL4145584, “Non-geminal Aliphatic Dihalogenation Pattern in Dichlorinated Diaporthins from Hamigera fusca NRRL 35721” (2018)

Experiments:
Assay type in all cases: functional
SH-SY5Y = assay: Cytotoxicity against human SH-SY5Y cells after 72 hrs by MTT assay
How it was run: (§1)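 Human cell panel of fibroblasts (CCD25sk), neuroblastoma (SHSY5), pancreatic carcinoma (MiaPaca-2), breast adenocarcinoma (MCF-7), hepatocellular carcinoma (HepG2), melanoma (A2058) and lung carcinoma (A549), tested by colorimetric MTT viability read-out. Doxorubicin served as positive control, and results were expressed as CC50.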

A2058 = assay: Cytotoxicity against human A2058 cells after 72 hrs by MTT assay; conditions: A2058, 72 h; how it was run: as §1
MCF7 = assay: Cytotoxicity against human MCF7 cells after 72 hrs by MTT assay; conditions: MCF7, 72 h; how it was run: as §1
[1] = Cytotoxicity against human CCD25sk cells after 72 hrs by MTT assay; how it was run: as §1
HepG2 = assay: Cytotoxicity against human HepG2 cells after 72 hrs by MTT assay; conditions: HepG2, 72 h; how it was run: as §1
MIA PaCa-2 = assay: Cytotoxicity against human MIAPaCa2 cells after 72 hrs by MTT assay; conditions: MIA PaCa-2, 72 h; how it was run: as §1
A549 = assay: Cytotoxicity against human A549 cells after 72 hrs by MTT assay; conditions: A549, 72 h; how it was run: as §1
HeLa = assay: Cytotoxicity against human HeLa cells

Row | SMILES | CC50 (SH-SY5Y) | CC50 [1] | other results
1 | COc1cc(OC)c2c(=O)oc([C@H](Cl)[C@@H](O)CCl)cc2c1 (relative stereo) | 39.2 µM | – | –
2 | COc1cc(OC)c2c(=O)oc([C@@H](Cl)[C@@H](O)CCl)cc2c1 (relative stereo) | 36.2 µM | – | –
3 | COc1cccc2c1C(=O)c1c(O)c3c(c(O)c1C2=O)C[C@@](O)(C(=O)CO)C[C@@H]3O[C@H]1C[C@H](N)[C@H](O)[C@H](C)O1 [DOXORUBICIN] | 0.7 µM | 0.85 µM | CC50 (A2058): 1.79 µM; CC50 (MCF7): 7 µM; CC50 (HepG2): 1.95 µM; CC50 (MIA PaCa-2): 2.97 µM; CC50 (A549): 10.5 µM
4 | COc1cc(OC)c2c(=O)oc(C[C@@H](O)C(Cl)Cl)cc2c1 | 19.4 µM | 27 µM | –
5 | COc1cc(O)c2c(=O)oc(C[C@@H](O)C(Cl)Cl)cc2c1 | – | – | CC50 (HeLa): 28 µM
